# Source: PMC6398604 (Journal of medicinal chemistry, 2018)
# Legend:
# [1] = test system: rat hepatocytes; assay: Hepatocyte stability; type: in vitro ADME
# [2] = Rat pharmacokinetics; type: in vivo; conditions: for clearance: rat, plasma, iv, 1 mg/kg; for rat PK profile (in words): rat PK studies
# [3] = Mouse Blood-Brain Barrier; type: in vivo; conditions: 10 mg/kg ip, mice
# Outline: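 Male C57BL/6J mice (8 weeks) were habituated and handled before dosing. Test compound was suspended in 0.1% Tween80, 0.1% silicone antifoam and 1% methylcellulose in water, then given once ip at 10 mg/kg (10 mL/kg). At 5, 15 or 60 min, mice under isoflurane gave cardiac blood (Li-heparin) and were PBS-perfused. Plasma was spun 2000 rpm, 4°C, 15 min. Brain was homogenised in 4x (w/v) PBS pH 7.4 for total levels.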
# [4] = cited from earlier work
# [5] = test system: dopamine metabolites HVA and DOPAC in rat CSF (COMT); assay: Rat biomarker assay: HVA and DOPAC in CSF; type: in vivo; conditions: 4 hours after 10 mpk oral
# [6] = Rat biomarker assay: inhibitor concentrations in plasma, brain and CSF; type: in vivo; conditions: for concentration at 4 h: male, Sprague Dawley, CSF, oral, 10 mg/kg, Free CSF, 4 hours after 10mg/kg oral dose, corrected for non-specific binding to CSF
# [7] = Non-specific binding to CSF by equilibrium dialysis; type: in vitro ADME; conditions: pooled rat CSF, 2 μM testing concentration
# [8] = biological target: P-glycoprotein (Homo sapiens, UniProt P08183); assay: P-gp efflux ratio in P-glycoprotein expressing MDCK cells; type: in vitro ADME
# Sequence of P-glycoprotein (P08183 whole entry): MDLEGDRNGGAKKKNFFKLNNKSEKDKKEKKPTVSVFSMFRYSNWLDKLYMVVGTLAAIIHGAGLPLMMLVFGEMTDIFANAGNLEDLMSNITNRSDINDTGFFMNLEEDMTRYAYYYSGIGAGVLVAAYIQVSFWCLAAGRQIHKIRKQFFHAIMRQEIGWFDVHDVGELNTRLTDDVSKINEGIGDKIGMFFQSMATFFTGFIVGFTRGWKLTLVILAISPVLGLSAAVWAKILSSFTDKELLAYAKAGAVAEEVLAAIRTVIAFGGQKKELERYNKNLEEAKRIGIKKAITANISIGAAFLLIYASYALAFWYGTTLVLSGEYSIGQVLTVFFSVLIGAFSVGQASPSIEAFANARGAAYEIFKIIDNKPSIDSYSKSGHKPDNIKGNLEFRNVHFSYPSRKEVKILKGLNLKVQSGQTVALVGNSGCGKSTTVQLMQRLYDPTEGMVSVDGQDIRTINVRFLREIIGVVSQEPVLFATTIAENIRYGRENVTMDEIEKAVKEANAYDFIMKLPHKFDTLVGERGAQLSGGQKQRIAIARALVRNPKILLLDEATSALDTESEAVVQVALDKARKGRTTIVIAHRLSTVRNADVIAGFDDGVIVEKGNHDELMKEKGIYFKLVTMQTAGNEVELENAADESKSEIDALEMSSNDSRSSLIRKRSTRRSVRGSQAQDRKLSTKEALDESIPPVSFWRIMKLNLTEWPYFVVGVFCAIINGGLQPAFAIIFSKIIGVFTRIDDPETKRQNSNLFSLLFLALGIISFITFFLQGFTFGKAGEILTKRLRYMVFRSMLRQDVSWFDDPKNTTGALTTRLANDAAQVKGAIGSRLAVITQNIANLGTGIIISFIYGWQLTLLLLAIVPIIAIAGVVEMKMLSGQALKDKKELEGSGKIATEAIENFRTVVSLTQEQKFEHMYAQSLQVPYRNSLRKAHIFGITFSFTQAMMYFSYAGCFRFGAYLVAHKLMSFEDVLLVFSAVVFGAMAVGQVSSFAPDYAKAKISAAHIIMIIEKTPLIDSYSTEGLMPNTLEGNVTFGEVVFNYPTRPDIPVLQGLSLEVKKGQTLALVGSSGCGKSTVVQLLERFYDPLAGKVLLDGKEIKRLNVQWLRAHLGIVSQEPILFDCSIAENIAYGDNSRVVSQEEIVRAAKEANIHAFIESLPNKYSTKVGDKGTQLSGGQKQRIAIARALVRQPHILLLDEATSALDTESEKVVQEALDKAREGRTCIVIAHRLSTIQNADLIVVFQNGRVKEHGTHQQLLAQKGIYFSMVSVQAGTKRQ
# [9] = biological target: T1, Human MB-COMT (Homo sapiens, UniProt P21964); assay: MTase Glo Methyltransferase assay, MB-COMT; type: biochemical
# T1 sequence (P21964 1-271): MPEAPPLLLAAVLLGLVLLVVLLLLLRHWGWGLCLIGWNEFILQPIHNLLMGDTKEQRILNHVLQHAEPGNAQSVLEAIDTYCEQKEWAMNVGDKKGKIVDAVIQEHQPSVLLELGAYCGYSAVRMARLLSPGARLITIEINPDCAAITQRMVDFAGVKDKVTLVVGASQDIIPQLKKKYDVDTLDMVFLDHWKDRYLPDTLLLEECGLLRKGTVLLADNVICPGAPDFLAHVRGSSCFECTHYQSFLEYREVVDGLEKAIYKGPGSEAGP
# [10] = cited from earlier work; remark: listed apart in the source
# [11] = biological target: T2, BCRP (Homo sapiens, UniProt Q9UNQ0); assay: Transporter susceptibility and inhibitory activity, BCRP; type: in vitro ADME; conditions: data not shown
# T2 sequence (Q9UNQ0 1-655): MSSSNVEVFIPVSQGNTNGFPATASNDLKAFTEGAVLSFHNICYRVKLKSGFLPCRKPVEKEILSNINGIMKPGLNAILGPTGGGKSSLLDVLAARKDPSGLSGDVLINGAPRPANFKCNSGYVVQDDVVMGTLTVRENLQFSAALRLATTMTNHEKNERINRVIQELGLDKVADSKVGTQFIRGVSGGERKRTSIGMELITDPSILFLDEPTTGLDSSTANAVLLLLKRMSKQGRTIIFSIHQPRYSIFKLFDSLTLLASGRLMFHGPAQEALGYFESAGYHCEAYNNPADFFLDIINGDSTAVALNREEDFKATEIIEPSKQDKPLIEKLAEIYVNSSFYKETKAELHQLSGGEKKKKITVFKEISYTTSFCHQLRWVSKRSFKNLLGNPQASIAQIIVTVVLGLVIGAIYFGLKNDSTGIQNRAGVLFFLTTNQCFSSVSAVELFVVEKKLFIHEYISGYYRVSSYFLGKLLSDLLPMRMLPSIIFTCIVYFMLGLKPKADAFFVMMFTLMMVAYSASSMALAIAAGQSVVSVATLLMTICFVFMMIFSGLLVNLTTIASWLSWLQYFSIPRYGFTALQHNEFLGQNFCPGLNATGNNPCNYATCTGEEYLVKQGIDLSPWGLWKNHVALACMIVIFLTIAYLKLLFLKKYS
# [12] = biological target: P-gp (Homo sapiens, UniProt P08183); assay: Transporter susceptibility and inhibitory activity, P-gp; type: in vitro ADME; conditions: data not shown
# Sequence of P-gp (P08183 whole entry): as the sequence (P08183 whole entry) above
# [13] = biological target: MRP2 (Homo sapiens, UniProt Q92887); assay: Transporter susceptibility and inhibitory activity, MRP2; type: in vitro ADME; conditions: data not shown
# Sequence of MRP2 (Q92887 whole entry, species assumed): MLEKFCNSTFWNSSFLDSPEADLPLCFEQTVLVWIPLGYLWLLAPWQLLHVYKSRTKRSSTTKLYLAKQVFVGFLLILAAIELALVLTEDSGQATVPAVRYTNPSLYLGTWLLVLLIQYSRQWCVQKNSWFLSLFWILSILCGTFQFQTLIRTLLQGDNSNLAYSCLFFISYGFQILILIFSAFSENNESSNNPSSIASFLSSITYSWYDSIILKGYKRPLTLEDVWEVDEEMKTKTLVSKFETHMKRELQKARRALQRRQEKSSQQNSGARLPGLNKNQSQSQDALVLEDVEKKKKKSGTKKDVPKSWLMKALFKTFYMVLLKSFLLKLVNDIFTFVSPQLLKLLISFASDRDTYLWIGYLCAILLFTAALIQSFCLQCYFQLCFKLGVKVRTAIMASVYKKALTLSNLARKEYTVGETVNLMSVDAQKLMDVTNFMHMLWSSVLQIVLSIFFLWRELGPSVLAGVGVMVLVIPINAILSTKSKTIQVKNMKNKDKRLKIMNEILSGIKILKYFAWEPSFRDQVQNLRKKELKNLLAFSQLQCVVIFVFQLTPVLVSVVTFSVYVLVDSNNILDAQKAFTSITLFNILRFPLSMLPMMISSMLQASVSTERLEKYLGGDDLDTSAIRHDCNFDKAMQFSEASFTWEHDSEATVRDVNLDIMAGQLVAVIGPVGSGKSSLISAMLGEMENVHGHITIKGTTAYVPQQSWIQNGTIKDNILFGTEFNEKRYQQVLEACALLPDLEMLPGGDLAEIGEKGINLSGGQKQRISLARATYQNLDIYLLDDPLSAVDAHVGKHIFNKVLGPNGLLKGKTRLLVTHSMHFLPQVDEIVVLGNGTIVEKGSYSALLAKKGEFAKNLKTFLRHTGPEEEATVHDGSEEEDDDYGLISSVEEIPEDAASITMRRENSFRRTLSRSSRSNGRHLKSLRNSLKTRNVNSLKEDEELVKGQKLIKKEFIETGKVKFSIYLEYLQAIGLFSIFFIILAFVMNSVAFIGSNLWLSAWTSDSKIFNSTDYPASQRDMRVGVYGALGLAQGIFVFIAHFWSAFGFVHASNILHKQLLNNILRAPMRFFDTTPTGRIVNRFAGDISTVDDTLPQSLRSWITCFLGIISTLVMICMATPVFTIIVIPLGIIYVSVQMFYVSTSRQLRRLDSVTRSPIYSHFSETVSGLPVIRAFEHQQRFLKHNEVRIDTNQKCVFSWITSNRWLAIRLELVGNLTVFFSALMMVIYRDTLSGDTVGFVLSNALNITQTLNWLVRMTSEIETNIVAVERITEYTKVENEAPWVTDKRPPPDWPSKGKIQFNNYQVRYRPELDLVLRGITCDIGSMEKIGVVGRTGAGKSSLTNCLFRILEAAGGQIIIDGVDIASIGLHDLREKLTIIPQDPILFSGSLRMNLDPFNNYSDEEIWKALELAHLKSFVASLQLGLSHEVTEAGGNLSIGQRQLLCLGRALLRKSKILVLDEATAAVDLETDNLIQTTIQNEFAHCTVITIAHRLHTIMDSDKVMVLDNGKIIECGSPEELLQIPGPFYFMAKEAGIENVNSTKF
smiles,measurement,setting,value
"O=S(=O)(c1ccc(C(F)(F)F)cc1)c1ccc(O)c2ncccc12 [Compound 17, 5-((4-(Trifluoromethyl)phenyl)sulfonyl)quinolin-8-ol]",Hepatocyte Stability (Rat),[1],46 μL/min/10^6 cells
same,metabolic stability / clearance in rat hepatocytes (in words),[1],high hepatocyte clearance
"Cc1ccc(S(=O)(=O)c2cc(F)c(O)c3ncccc23)cc1 [Compound 21, 7-Fluoro-5-tosylquinolin-8-ol]",clearance,[2],27 mL/min/kg
same,Hepatocyte Stability (Rat),[1],36 μL/min/10^6 cells
"O=S(=O)(c1ccc(F)cc1)c1cc(Cl)c(O)c2ncccc12 [Compound 19, 7-Chloro-5-((4-fluorophenyl)sulfonyl)quinolin-8-ol]",rat PK profile (in words),[2],very low clearance and long half-life
same,clearance,[2],0.31 mL/min/kg
same,Hepatocyte Stability (Rat),[1],4 μL/min/10^6 cells
"O=S(=O)(c1cc(Cl)c(O)c2ncccc12)C1CCCC1 [Compound 26, 7-Chloro-5-(cyclopentylsulfonyl)quinolin-8-ol]",rat PK profile (in words),[2],very low clearance and long half-life
same,Hepatocyte Stability (Rat),[1],18 μL/min/10^6 cells
"O=S(=O)(c1ccc(O)c2ncccc12)N1CCCC1 [Compound 12, 5-(Pyrrolidin-1-ylsulfonyl)quinoline-8-ol]",Hepatocyte Stability (Rat),[1],177 μL/min/10^6 cells
same,metabolic stability / clearance in rat hepatocytes (in words),[1],Poor metabolic stability
"O=S(=O)(c1ccc(O)c2ncccc12)N1CCCC1Cc1ccccc1 (centres unmarked) [Compound 16, 5-((2-Benzylpyrrolidin-1-yl)sulfonyl)quinoline-8-ol]",Hepatocyte Stability (Rat),[1],228 μL/min/10^6 cells
same,metabolic stability / clearance in rat hepatocytes (in words),[1],high hepatocyte clearance
same,overall exposure in mouse (in words),[3],low overall exposure
"CCN(CC)C(=O)/C(C#N)=C/c1cc(O)c(O)c([N+](=O)[O-])c1 [Compound 2, entacapone]",brain penetration (in words),[4],negligible brain penetration
"O=S(=O)(c1cc(F)c(O)c2ncccc12)C1CCCC1 [Compound 25, 5-(Cyclopentylsulfonyl)-7-fluoroquinolin-8-ol]",rat PK profile (in words),[2],good pharmacokinetics
same,clearance,[2],0.62 mL/min/kg
same,Hepatocyte Stability (Rat),[1],19 μL/min/10^6 cells
same,"HVA decrease, significance versus vehicle (in words)",[5],statistically significant difference
same,concentration at 4 h,[6],139 nM
same,Non-specific binding to CSF (bound),[7],51–57%
"O=S(=O)(c1ccc(O)c2ncccc12)N1CCC(c2ccc(F)cc2)C1 (centres unmarked) [Compound 13, 5-((3-(4-Fluorophenyl)pyrrolidin-1-yl)sulfonyl)quinoline-8-ol]",metabolic stability / clearance in rat hepatocytes (in words),[1],Poor metabolic stability
"CCS(=O)(=O)c1ccc(O)c2ncccc12 [Compound 15, 5-(Ethylsulfonyl)quinoline-8-ol]",Hepatocyte Stability (Rat),[1],39 μL/min/10^6 cells
same,metabolic stability / clearance in rat hepatocytes (in words),[1],high hepatocyte clearance
same,overall exposure in mouse (in words),[3],low overall exposure
"O=S(=O)(c1ccc(O)c2ncccc12)C1CCCC1 [Compound 11, 5-(Cyclopentylsulfonyl)quinoline-8-ol]",clearance,[2],26 mL/min/kg
"O=S(=O)(c1ccc(C(F)(F)F)cc1)c1cc(F)c(O)c2ncccc12 [Compound 18, 7-Fluoro-5-((4-(trifluoromethyl)phenyl)sulfonyl)quinolin-8-ol]",clearance,[2],13 mL/min/kg
same,Hepatocyte Stability (Rat),[1],12 μL/min/10^6 cells
"O=S(=O)(c1ccc(F)cc1)c1cc(F)c(O)c2ncccc12 [Compound 20, 7-Fluoro-5-((4-fluorophenyl)sulfonyl)quinolin-8-ol]",P-gp substrate (in words),[8],not substrates for the transporter
same,clearance,[2],12 mL/min/kg
same,Hepatocyte Stability (Rat),[1],15 μL/min/10^6 cells
same,concentration at 4 h,[6],59 nM
same,Non-specific binding to CSF (bound),[7],51–57%
"Cc1c(Cl)c(C)[n+]([O-])c(Cl)c1-c1noc(-c2cc(O)c(O)c([N+](=O)[O-])c2)n1 [Compound 3, opicapone]",brain penetration (in words),[4],negligible brain penetration
"Oc1cccc2cccnc12 [Compound 4, 8-hydroxyquinoline, reference compound]",MB-COMT inhibition / potency (in words),[9],abolished MB-COMT inhibition
"Cc1ccc(S(=O)(=O)c2cc(Br)c(O)c3ncccc23)cc1 [Compound 23, 7-Bromo-5-tosylquinolin-8-ol]",MB-COMT inhibition / potency (in words),[9],reduced MB-COMT potency
"Cc1cc(S(=O)(=O)N2CCCC2)c2cccnc2c1O [Compound 30, 7-Methyl-5-(pyrrolidin-1-ylsulfonyl)quinolin-8-ol]",Hepatocyte Stability (Rat),[1],103 μL/min/10^6 cells
same,metabolic stability / clearance in rat hepatocytes (in words),[1],no impact on clearance
same,MB-COMT inhibition / potency (in words),[9],tolerated
"Cc1ccc(S(=O)(=O)c2cc(Cl)c(O)c3ncccc23)cc1 [Compound 22, 7-Chloro-5-tosylquinolin-8-ol]",P-gp substrate (in words),[8],not substrates for the transporter
same,clearance,[2],25 mL/min/kg
same,Hepatocyte Stability (Rat),[1],78 μL/min/10^6 cells
"Cc1ccc(C(=O)c2cc(O)c(O)c([N+](=O)[O-])c2)cc1 [Compound 1, tolcapone, reference compound]",CSF,[6]; 4 hours after 15mpk ip,BLQ
same,Free Brain,[6]; 4 hours after 15mpk ip,BLQ
same,hepatic toxicity (in words),[10],associated with hepatic toxicity
same,brain penetration (in words),[4],low but measurable levels in the brain
"COc1ccc(S(=O)(=O)N2CCCC2)c2cccnc12 [Compound 14, 8-Methoxy-5-(pyrrolidin-1-yulsulfonyl)quinoline]",MB-COMT inhibition / potency (in words),[9],no appreciable inhibition of MB-COMT
"O=S(=O)(c1cc(F)c(O)c2ncccc12)N1CCCC1 [Compound 28, 7-Fluoro-5-(pyrrolidin-1-ylsulfonyl)quinolin-8-ol]",substrate or inhibitor of BCRP (in words),[11],not found to be a substrate or an inhibitor
same,rat PK profile (in words),[2],good pharmacokinetics
same,clearance,[2],11 mL/min/kg
same,Hepatocyte Stability (Rat),[1],21 μL/min/10^6 cells
same,"HVA decrease, significance versus vehicle (in words)",[5],statistically significant difference
same,concentration at 4 h,[6],77 nM
same,substrate or inhibitor of P-gp (in words),[12],not found to be a substrate or an inhibitor
same,substrate or inhibitor of MRP2 (in words),[13],not found to be a substrate or an inhibitor
same,Non-specific binding to CSF (bound),[7],51–57%
"O=S(=O)(c1cc(Cl)c(O)c2ncccc12)N1CCCC1 [Compound 29, 7-Chloro-5-(pyrrolidin-1-ylsulfonyl)quinolin-8-ol]",rat PK profile (in words),[2],very low clearance and long half-life
same,clearance,[2],1 mL/min/kg
same,Hepatocyte Stability (Rat),[1],14 μL/min/10^6 cells
